Read-outs that look alike come from different tables or passages of the source.
Legend:
[1] = molecular target: V. cholerae Aer2 PAS1 [38–157] peptide (V. cholerae O1 JBK 70); assay: SEC
[2] = molecular target: V. cholerae Aer2 PAS1 [38–157] peptide (V. cholerae O1 JBK 70); assay: SEC; remark: listed apart in the source
[3] = molecular target: V. cholerae Aer2 PAS 1–2 [1–282] peptide (V. cholerae O1 JBK 70); assay: SEC
[4] = molecular target: V. cholerae Aer2 PAS1 [1–164] peptide (V. cholerae O1 JBK 70); assay: SEC
VcAer2 PAS1 [38–157] = assay: O2 and CO titrations of purified PAS1 peptide; format: binding, Vibrio cholerae; conditions: read-out: Kd(CO); PAS1 [38–157] peptide
Outline: (§1)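 PAS1 [38–157] or PAS2 [165–282] peptides came from E. coli BT3388 grown in LB Lennox with 0.5 µg ml−1 thiamine and 25 µg ml−1 ALA, induced with 600 µM IPTG and Ni-NTA purified. Heme-bound protein was quantified by pyridine hemochrome assay to standardize PAS-heme concentration. Kd(O2) and Kd(CO) were estimated by linear interpolation between unliganded Fe2+ and Fe2+-O2 or Fe2+-CO spectra. Averaged over 2–8 experiments, rounded to whole numbers.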

VcAer2 PAS2 [165–282] = assay: O2 and CO titrations of purified PAS2 peptide; format: binding, Vibrio cholerae; conditions: read-out: Kd(CO); PAS2 [165–282] peptide
Outline: as §1

PaAer2/BT3388 cells = conditions: PaAer2 in E. coli; ref Watts et al., 2011; cited from earlier work
[5] = tested on: PAS2 [165–282] W276 mutant peptides; assay: Gas binding to purified PAS2 [165–282] W276 mutant peptides; design: species or system Vibrio cholerae; conditions: PAS2 peptides containing W276C, L and V
[6] = tested on: PAS1 [38–157] mutant peptides; assay: Gas binding to purified PAS1 [38–157] mutant peptides; design: species or system Vibrio cholerae
[7] = molecular target: PaPAS (Pseudomonas aeruginosa Aer2 PAS domain); conditions: read-out: Kd(CO), ref Garcia et al., 2017; cited from earlier work
VcAer2 [165–678] = assay: O2 and CO titrations of purified VcAer2 [165–678]; format: binding, Vibrio cholerae; conditions: read-out: Kd(CO)
Outline: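 Truncated receptor was expressed in E. coli BT3388 in LB Lennox with 0.5 µg ml−1 thiamine and 25 µg ml−1 ALA, induced with 600 µM IPTG, then Ni-NTA purified. Heme content was assessed on 5 µM purified protein. Kd(O2) and Kd(CO) came from linear interpolation between unliganded Fe2+ and liganded (Fe2+-O2, Fe2+-CO) absorption spectra. Averaged over 2–8 experiments and rounded to whole numbers.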

VcAer2/BT3388 cells = assay: Behavioral assay; format: cell-based, E. coli; conditions: full-length VcAer2; 200 µM or 1 mM IPTG; with or without 25 µg ml^−1 ALA
Outline: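 Full-length receptor expressed in chemoreceptorless E. coli BT3388 grown at 30 °C in tryptone broth with 0.5 µg ml−1 thiamine (± 25 µg ml−1 ALA). Induced at OD600 0.2–0.25 for 2 h with 200 µM or 1 mM IPTG. Gas perfusion chamber toggled between air (20.9% O2) and N2. For CO, 30 s N2 then 10 s CO (>99%). Percent tumbling scored for all motile cells per field at 800×. Repeated ≥2 times on ≥2 occasions.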

[8] = molecular target: V. cholerae Aer2 PAS2 [165–282] peptide (V. cholerae O1 JBK 70); assay: SEC
[9] = molecular target: V. cholerae Aer2 PAS2 [165–282] peptide (V. cholerae O1 JBK 70); assay: SEC; remark: listed apart in the source

## V. cholerae Aer2 PAS1 [38–157] peptide (domain or fragment)
[1]
  stoichiometry N: 2
[2]
  stoichiometry N: 2

## V. cholerae Aer2 PAS 1–2 [1–282] peptide (domain or fragment)
[3]
  stoichiometry N: 2

## V. cholerae Aer2 PAS1 [1–164] peptide (domain or fragment)
[4]
  stoichiometry N: 2

## [C-]#[O+] [CO, carbon monoxide]
VcAer2 PAS1 [38–157]
  Kd: 7 µM
VcAer2 PAS2 [165–282]
  Kd: 5 µM
PaAer2/BT3388 cells
  cells tumbling in the presence of gas: ~ 98%
[5]
  CO binding: bound CO
[6]; PAS1-W151C, F, G, P, S, T and V
  CO binding affinity relative to WT: WT affinities
[6]; PAS1-W151L
  CO binding affinity relative to WT: WT affinities
[6]; PAS1-Y119L
  CO binding affinity relative to WT: WT O2 and CO affinities
[6]; PAS1-Y119L/W151L
  CO binding: bound heme and CO
[7]
  Kd: 2000 nM
VcAer2 [165–678]
  Kd: 2000 nM
VcAer2/BT3388 cells
  behavioral response to gas: did not respond

## V. cholerae Aer2 PAS2 [165–282] peptide (domain or fragment)
[8]
  stoichiometry N: 2
[9]
  stoichiometry N: 2
